From ChEMBL document CHEMBL2417367 (Bioorg Med Chem, 2013) come the findings set out here.

Structures are written as SMILES.

One test relates to MKN-45. As to the kind of experiment: cells. Particulars: Homo sapiens, MKN-45, 72 h.
For the next test, the system named is MDA-MB-231. As to the kind of experiment: Cytotoxicity against human MDA-MB-231 cells after 72 hrs by MTT assay. The format is functional, cell-based. The following applies: MDA-MB-231, 72 h. The method, boiled down: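 Cells were grown in MEM with 10% FBS. About 4×10^3 cells per well were seeded and incubated 24 h at 37 °C in 5% CO2. Compounds were then added at set final concentrations for 72 h. MTT (final 5 µg/mL) was added for 4 h at 37 °C, and formazan was dissolved in DMSO and read at 492 nm against a 630 nm reference. Each line was tested three times; IC50 is mean ± SD.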

The test system of a further test is HT-29. Put plainly: cells. Particulars: Homo sapiens, HT-29, 72 h.
The subject of a further test is A549. As to the kind of experiment: Cytotoxicity against human A549 cells after 72 hrs by MTT assay. The format is functional, cell-based. The following applies: A549, 72 h.
Another test in a line: cells. Particulars: Homo sapiens, U-87 MG, 72 h.
The test system of a further test is SMMC-7721. As to the kind of experiment: cells. Particulars: Homo sapiens, SMMC-7721, 72 h.
The next test deals with NCI-H460. Put plainly: cells. The following applies: Homo sapiens, NCI-H460, 72 h.

For the compound `COc1cc2c(Oc3ccc(NC(=S)N/N=C/c4ccco4)cc3F)ccnc2cc1OCCCN1CCCCC1`, the IC50 with MKN-45 is 880 nM; with MDA-MB-231 it was 1100 nM; in the test on HT-29, 400 nM; with A549, 470 nM.
In the same order, the values of `CC/C(=N\NC(=O)Nc1ccc(Oc2ccnc3cc(OCCCN4CCCCC4)c(OC)cc23)c(F)c1)c1ccccc1` are 930 nM, 1100 nM, 330 nM and 290 nM.
The like results for `COc1cc2c(Oc3ccc(NC(=O)N/N=C/c4ccccc4F)cc3F)ccnc2cc1OCCCN1CCC(C)CC1` were, in that order, 490 nM, 880 nM, 180 nM and 220 nM.
The like results for `COc1cc2c(Oc3ccc(NC(=O)N/N=C/c4cccc([N+](=O)[O-])c4)cc3F)ccnc2cc1OCCCN1CCCCC1` were, in that order, 760 nM, 1000 nM, 320 nM and 750 nM.
As to `COc1cc2c(Oc3ccc(NC(=O)N/N=C/c4ccc(Cl)cc4)cc3F)ccnc2cc1OCCCN1CCCCC1`, the IC50 in the test on MKN-45 was found to be 470 nM; in “cells”, 24 nM; in the test on MDA-MB-231 it was 940 nM; in the test with HT-29, 98 nM; in the test with SMMC-7721 it was 410 nM; in the test on NCI-H460, 63 nM. In the test with A549, this compound showed an IC50 of 220 nM.
As for `COc1cc2c(Oc3ccc(NC(=O)N/N=C/c4ccccc4C#N)cc3F)ccnc2cc1OCCCN1CCCCC1`, the IC50 with MKN-45 was found to be 520 nM; in the test with MDA-MB-231, 610 nM; in the test with HT-29, 260 nM; in the test with A549, 190 nM.
The like results for `COc1cc2c(Oc3ccc(NC(=O)N/N=C/c4ccc(F)cc4)cc3F)ccnc2cc1OCCCN1CCC(C)CC1` were, in that order, 610 nM, 930 nM, 83 nM and 110 nM.
The like results for `COc1cc2c(Oc3ccc(NC(=O)NNCc4ccc(F)cc4F)cc3F)ccnc2cc1OCCCN1CCC(C)CC1` were, in that order, 860 nM, 1300 nM, 660 nM and 350 nM.
The like results for `COc1cc2c(Oc3ccc(NC(=O)N/N=C/c4ccc(C(F)(F)F)cc4)cc3F)ccnc2cc1OCCCN1CCOCC1` were, in that order, 780 nM, 1100 nM, 1100 nM and 790 nM.
For the compound `COc1cc2c(Oc3ccc(NC(=O)N/N=C/c4ccc[nH]4)cc3F)ccnc2cc1OCCCN1CCCCC1`, the IC50 in the test on MKN-45 is 930 nM; in the test with MDA-MB-231, 1000 nM; in the test with HT-29, 440 nM; with A549 it was 540 nM.
In the same order, the values of `COc1cc2c(Oc3ccc(NC(=S)N/N=C/c4ccccc4[N+](=O)[O-])cc3F)ccnc2cc1OCCCN1CCCCC1` are 450 nM, 830 nM, 140 nM and 250 nM.
In the same order, the values of `COc1cc2c(Oc3ccc(NC(=O)N/N=C/c4ccccc4C(F)(F)F)cc3F)ccnc2cc1OCCCN1CCCCC1` are 590 nM, 730 nM, 160 nM and 130 nM.
The like results for `COc1cc2c(Oc3ccc(NC(=O)N/N=C/c4ccco4)cc3F)ccnc2cc1OCCCN1CCCCC1` were, in that order, 710 nM, 910 nM, 360 nM and 440 nM.
`COc1cc2c(Oc3ccc(NC(=O)N/N=C/c4ccccc4)cc3F)ccnc2cc1OCCCN1CCCCC1`: the IC50 in the test on MKN-45 was determined as 580 nM; in the test with MDA-MB-231, 1000 nM; in the test on HT-29, 180 nM; with A549, 160 nM.
Turning to `COc1cc2c(Oc3ccc(NC(=O)N/N=C/c4ccccc4)cc3F)ccnc2cc1OCCCN1CCC(C)CC1`, the IC50 worked out at 510 nM in the test with MKN-45, 930 nM with MDA-MB-231, 240 nM in the test with HT-29 and 300 nM in the test with A549.
Consider `COc1cc2c(Oc3ccc(NC(=O)N/N=C/c4ccccc4F)cc3F)ccnc2cc1OCCCN1CCCCC1`, for which the IC50 with MKN-45 amounted to 570 nM; in the test with MDA-MB-231, 920 nM; in the test on HT-29, 220 nM; in the test with A549, 130 nM.
In the same order, the values of `COc1ccc(OC)c(/C=N/NC(=O)Nc2ccc(Oc3ccnc4cc(OCCCN5CCCCC5)c(OC)cc34)c(F)c2)c1` are 860 nM, 1500 nM, 590 nM and 860 nM.
For the compound `COc1cc2c(Oc3ccc(NC(=O)N/N=C/c4ccc([N+](=O)[O-])cc4)cc3F)ccnc2cc1OCCCN1CCCCC1`, the IC50 with MKN-45 was 890 nM; in the test on MDA-MB-231, 1400 nM; with HT-29 it was 370 nM; with A549, 820 nM.
In the same order, the values of `COc1cc2c(Oc3ccc(NC(=O)N/N=C/c4ccccc4[N+](=O)[O-])cc3F)ccnc2cc1OCCCN1CCCCC1` are 480 nM, 550 nM, 150 nM and 190 nM.
For `COc1cc2c(Oc3ccc(NC(=O)N/N=C/c4ccc(F)cc4F)cc3F)ccnc2cc1OCCCN1CCCCC1`, the IC50 in the test with MKN-45 worked out at 560 nM; in “cells” it was 18 nM; with MDA-MB-231 it was 850 nM; in the test with HT-29 it was 190 nM; in the test with SMMC-7721, 300 nM; with NCI-H460, 77 nM. This compound also had an IC50 in the test on A549 of 78 nM.
As for `COc1cc2c(Oc3ccc(NC(=O)N/N=C/c4ccc(Cl)cc4)cc3F)ccnc2cc1OCCCN1CCOCC1`, the IC50 in the test with MKN-45 turned out to be 640 nM; in the test on MDA-MB-231, 1200 nM; in the test with HT-29, 160 nM; with A549 it was 330 nM.
Consider `COc1cc2c(Oc3ccc(NC(=O)N/N=C/C(C)C)cc3F)ccnc2cc1OCCCN1CCCCC1`, for which the IC50 amounted to 2000 nM with MKN-45, 2700 nM in the test on MDA-MB-231, 1100 nM in the test with HT-29 and 1900 nM with A549.
As to `COc1cc2c(Oc3ccc(NC(=O)N/N=C/c4ccc(F)cc4)cc3F)ccnc2cc1OCCCN1CCCCC1`, the IC50 in the test with MKN-45 worked out at 490 nM; in the test with MDA-MB-231, 820 nM; in the test with HT-29 it was 130 nM; in the test on SMMC-7721 it was 330 nM; in the test with NCI-H460, 69 nM; in the test on A549 it was 89 nM.
Turning to `C=CCc1cccc(/C=N/NC(=O)CN2CCN(Cc3ccccc3)CC2)c1O` [PAC-1], the figures for the IC50 in the test with MKN-45, with MDA-MB-231 and in the test on HT-29 were 820 nM, 4600 nM and 830 nM, respectively.
For `COc1cc2c(Oc3ccc(NC(=O)N/N=C/c4ccc(OC(F)(F)F)cc4)cc3F)ccnc2cc1OCCCN1CCOCC1`, the IC50 in the test on MKN-45 amounted to 1200 nM; in the test on MDA-MB-231, 1800 nM; in the test with HT-29 it was 1400 nM; in the test on A549, 880 nM.
In the same order, the values of `COc1cc2c(Oc3ccc(NC(=O)N/N=C/c4ccc(F)cc4)cc3F)ccnc2cc1OCCCN1CCCC1` are 590 nM, 1300 nM, 220 nM and 270 nM.
The like results for `COc1cc2c(Oc3ccc(NC(=O)N/N=C/c4ccc(F)cc4)cc3F)ccnc2cc1OCCCN1CCOCC1` were, in that order, 560 nM, 1600 nM, 96 nM and 200 nM.
`COc1cc2c(Oc3ccc(NC(=O)N/N=C/c4c(C)cc(C)cc4C)cc3F)ccnc2cc1OCCCN1CCCCC1`: the IC50 was 650 nM in the test with MKN-45, 1100 nM in the test on MDA-MB-231, 700 nM in the test with HT-29 and 1900 nM with A549.
The like results for `COc1cc2c(Oc3ccc(NC(=O)N/N=C/c4ccccc4)cc3F)ccnc2cc1OCCCN1CCOCC1` were, in that order, 670 nM, 2100 nM, 200 nM and 350 nM.
`COc1cc2c(Oc3ccc(NC(=O)N/N=C/c4ccc(F)c(F)c4)cc3F)ccnc2cc1OCCCN1CCCCC1`: the IC50 with MKN-45 came out at 710 nM; with MDA-MB-231 it was 1300 nM; in the test on HT-29 it was 380 nM; in the test with A549, 270 nM.
In the same order, the values of `COc1cc2c(Oc3ccc(NC(=O)N/N=C(\C)c4ccccc4)cc3F)ccnc2cc1OCCCN1CCCCC1` are 640 nM, 960 nM, 200 nM and 160 nM.
The like results for `COc1cc2c(Oc3ccc(NC(=O)N/N=C/c4ccccc4)cc3F)ccnc2cc1OCCCN1CCCC1` were, in that order, 770 nM, 950 nM, 440 nM and 420 nM.
The like results for `COc1cc2c(Oc3ccc(NC(=S)N/N=C/c4ccc(F)cc4F)cc3F)ccnc2cc1OCCCN1CCCCC1` were, in that order, 680 nM, 950 nM, 330 nM and 190 nM.
For `COc1cc2c(Oc3ccc(NC(=O)N/N=C/c4ccc(Cl)cc4)cc3F)ccnc2cc1OCCCN1CCC(C)CC1`, the IC50 in the test on MKN-45 was 620 nM; in the test with MDA-MB-231, 1200 nM; in the test on HT-29 it was 140 nM; in the test on A549, 170 nM.
In the same order, the values of `COc1cccc(/C=N/NC(=O)Nc2ccc(Oc3ccnc4cc(OCCCN5CCCCC5)c(OC)cc34)c(F)c2)c1` are 730 nM, 1200 nM, 330 nM and 340 nM.
In the same order, the values of `COc1cc2c(Oc3ccc(NC(=O)N/N=C/c4cccnc4)cc3F)ccnc2cc1OCCCN1CCCCC1` are 790 nM, 880 nM, 320 nM and 460 nM.
In the same order, the values of `COc1cc2c(Oc3ccc(NC(=O)N/N=C/c4ccc(Cl)cc4)cc3F)ccnc2cc1OCCCN1CCCC1` are 610 nM, 1300 nM, 180 nM and 410 nM.
